# Results pooled from the literature.
# CHRM3: Muscarinic acetylcholine receptor M3 (CHRM3, Homo sapiens, UniProt P20309)
# SIGMAR1: Sigma non-opioid intracellular receptor 1 (SIGMAR1, Cavia porcellus, UniProt Q60492)
# PTGS2: Prostaglandin G/H synthase 2 (PTGS2, Homo sapiens, UniProt P35354)
# Rock2: Rho-associated protein kinase 2 (Rock2, Rattus norvegicus, UniProt Q62868)
Structure (SMILES),target,assay,system,setting,inhibition [%]
COc1cc(NC(C)=O)c(Cl)cc1C(=O)Nc1nccs1,CHRM3,cell-free assay,,10 µM,-22.1
COc1cc2c(cc1OC)CN(C(C)CCc1ccc(O)cc1)CC2 (centres unmarked),SIGMAR1,"ligand displacement, radioligand",,0.1 µM,34
O=C(c1ccc(Cl)cc1)N(Cc1ccccc1)C1CCCCC1,CHRM3,cell-free assay,,10 µM,-7.8
CC/C(=N\NC(=O)NCc1cccc(O)c1)c1ccc(O)c(C)c1O,"NPM/ALK (Nucleophosmin/ALK tyrosine kinase receptor) (NPM1/ALK, Homo sapiens, UniProt P06748+Q9UM73)","enzyme activity, inhibitor",,0.1 µM,-0.4
O=c1cc(-c2ccc(O)c(O)c2)oc2cc(O)cc(O)c12,PTGS2,"enzyme activity, inhibitor",,0.49 µg/mL,45
CNC(=O)c1cc(Oc2ccc(NC(=O)Nc3ccc(Cl)c(C(F)(F)F)c3)cc2)ccn1,Rock2,"enzyme activity, inhibitor",,10 µM,44
O=C(O)c1ccc(O)cc1,PTGS2,"enzyme activity, inhibitor",,0.98 µg/mL,32.2
CN(Cc1ccc(NC(=O)C2=Cc3cc(-c4ccc(OCCCCCCCF)cc4)ccc3CCC2)cc1)C1CCOCC1,SIGMAR1,"ligand displacement, radioligand",,10 µM,14
O=C1N=C(N2CCCCN2)S/C1=C\c1ccc(F)cc1O,"5-hydroxytryptamine receptor 1B (Htr1b, Rattus norvegicus, UniProt P28564)","ligand displacement, radioligand",,10 µM,< 10
COc1cc(-c2cc(=O)c3c(O)cc(O)cc3o2)ccc1O,PTGS2,"enzyme activity, inhibitor",,7.81 µg/mL,58.6
CCN(Cc1ccccc1C(F)(F)F)C(=O)C1CCN(S(=O)(=O)c2ccc3[nH]ncc3c2)CC1,"Neuropeptide Y receptor type 2 (NPY2R, Homo sapiens, UniProt P49146)","ligand displacement, radioligand",,10 µM,3
CCN1CCN(Cc2ccc(NC(=O)c3ccc(C)c(Oc4ccnc5[nH]ccc45)c3)cc2C(F)(F)F)CC1,"Scaffold protein ILK (ILK, Homo sapiens, UniProt Q13418)","target engagement in cells, inhibitor, chemoproteomics",Huh-7,1 µM,-36.8
CN(C)C1CCN(CC#Cc2nn(C3CCCC3)c3nc(NCc4ccccc4)ncc23)C1 (centres unmarked),"Dual specificity tyrosine-phosphorylation-regulated kinase 1A (DYRK1A, Homo sapiens, UniProt Q13627)","enzyme activity, inhibitor, FRET",,0.1 µM,4
C=C[C@@]1(C)C=C2CC[C@@H]3[C@](C)(CCC[C@@]3(C)C(=O)O)[C@H]2CC1,PTGS2,"enzyme activity, inhibitor",,0.49 µg/mL,7.14
Cc1ccc(Nc2nccc(N(C)c3ccc4c(C)n(C)nc4c3)n2)cc1S(N)(=O)=O,Rock2,"enzyme activity, inhibitor",,0.3 µM,11
COc1ccc(-c2cc(=O)c3c(O)cc(O[C@@H]4O[C@H](CO)[C@@H](O)[C@H](O)[C@H]4O)cc3o2)cc1O,PTGS2,"enzyme activity, inhibitor",,7.81 µg/mL,100
Oc1ccc2ccccc2n1,"Serum paraoxonase/arylesterase 1 (PON1, Homo sapiens, UniProt P27169)","enzyme activity, inhibitor",,20 µM,84
